# Measured values taken from ChEMBL document CHEMBL4196122, “Design, Synthesis, and Biological Evaluation of Allosteric Effectors That Enhance CO Release from Carboxyhemoglobin” (ACS Med Chem Lett, 2018).
# Legend:
# [1] = target: T1, Hemoglobin HbA (Homo sapiens) (UniProt P69905+P68871); test: Binding affinity to hemoglobin (unknown origin) assessed as increase in release of carbon monooxide from carboxyhemoglobin by measuring half life of carboxyhemoglobin at 20:1 compound/Hb tetramer ratio incubated for 1 hr measured every 15 mins for 90 mins (reference value: 80 +/- 0.3 min); format: protein-complex assay
# T1 sequence (P68871 2-147 partner limits assumed): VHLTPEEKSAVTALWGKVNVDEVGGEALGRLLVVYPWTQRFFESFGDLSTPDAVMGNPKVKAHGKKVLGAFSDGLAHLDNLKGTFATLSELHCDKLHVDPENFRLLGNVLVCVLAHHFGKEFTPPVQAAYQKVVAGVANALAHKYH
# T1 sequence (P69905 2-142 limits assumed): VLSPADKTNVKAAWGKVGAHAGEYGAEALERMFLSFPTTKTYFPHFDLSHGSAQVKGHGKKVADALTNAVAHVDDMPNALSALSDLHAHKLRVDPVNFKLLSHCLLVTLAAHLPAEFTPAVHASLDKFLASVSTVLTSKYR
# [2] = target: T1, Hemoglobin HbA (Homo sapiens); test: Binding affinity to hemoglobin (unknown origin) assessed as increase in release of carbon monooxide from carboxyhemoglobin by measuring half life of carboxyhemoglobin at 5:1 compound/Hb tetramer ratio incubated for 1 hr measured every 15 mins for 90 mins (reference value: 80 +/- 0.3 min); format: protein-complex assay
# [3] = Hemolytic activity against human RBC assessed as fraction of extracellular Hb level at 1 mM after 1 hr relative to total Hb level; format: ADME, cell-based, Erythrocyte; details: red blood cells (erythrocytes), read-out: Activity
# Summary of the method: (§1)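 Human red blood cells (50 µM Hb) incubated with compound at 1 mM in 0.1 vol % DMSO. Read-out is extracellular Hb as a fraction of total Hb. "-" denotes less than 1% of total Hb released.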
# [4] = Aqueous solubility of the compound in DMSO/[…] solution at 2.5 mM; format: physicochemical; details: 2500 µM
# Summary of the method: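 Compound made up at 2.5 mM in DPBS containing 1 vol% DMSO. Scored by visual inspection of the solution: "+" if no aggregates or crystals are seen, "-" if aggregates or crystals appear.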
# [5] = (§2) Hemolytic activity against human RBC assessed as increase in fraction of extracellular Hb level at 1 mM after 1 hr; format: ADME, cell-based, Erythrocyte; details: red blood cells (erythrocytes), read-out: Activity; summary of the method: as §1
# [6] = tested on: Erythrocyte; test: as §2; format: ADME, cell-based; details: erythrocyte, 1 h, 1000 µM; summary of the method: as §1
# [7] = target: T1, Hemoglobin HbA (Homo sapiens); test: Binding affinity to hemoglobin (unknown origin) assessed as partial oxygen pressure at which 50% of Hb is oxygenated (reference value: 17 +/- 0.3 mmHg); format: protein-complex assay
SMILES,T1/2 [1] [h],T1/2 [2] [h],solubility [4],Activity [7] [mmHg],"hemolysis at 1 h, 1000 µM [3] [%]","hemolysis at 1 h, 1000 µM [5] [%]",Activity [6]
Cc1cc(C)cc(C(=O)N(C)[C@H](Cc2ccccc2)C(=O)N[C@@H](Cc2c[nH]c3ccccc23)C(=O)O)c1,1.08,1.23,Insoluble,,< 1,,
Cc1cc(C)cc(C(=O)N[C@H](Cc2ccc(-c3ccccc3)cc2)C(=O)N[C@@H](Cc2c[nH]c3ccccc23)C(=O)O)c1,1.07,1.15,Insoluble,,< 1,,
Cc1cc(C)cc(C(=O)N[C@H](Cc2ccc(-c3c(CO)noc3C)cc2)C(=O)N[C@@H](Cc2c[nH]c3ccccc23)C(=O)O)c1,1.08,1.17,Soluble,,< 1,,
Cc1cc(C)cc(C(=O)N[C@H](Cc2ccccc2)C(=O)N[C@@H](Cc2c[nH]c3ccccc23)C(=O)O)c1,1.05,,Insoluble,,< 1,,
Cc1cc(C)cc(C(=O)N[C@H](Cc2ccc(-c3c(C)noc3C)cc2)C(=O)N[C@@H](Cc2c[nH]c3ccccc23)C(=O)O)c1,0.95,1.2,Insoluble,,< 1,,
Cc1cc(C)cc(C(=O)N[C@H](Cc2ccc(-c3c(C(=O)O)noc3C)cc2)C(=O)N[C@@H](Cc2c[nH]c3ccccc23)C(=O)O)c1,1.18,1.3,Soluble,,< 1,,
Cc1cc(C)cc(C(=O)N[C@H](Cc2ccc(-c3ccc(CN(C)C)o3)cc2)C(=O)N[C@@H](Cc2c[nH]c3ccccc23)C(=O)O)c1,1.12,1.2,Insoluble,,< 1,,
Cc1cc(C)cc(C(=O)N(C)[C@H](Cc2ccc(-c3ccccc3)cc2)C(=O)N[C@@H](Cc2c[nH]c3ccccc23)C(=O)O)c1,,1.15,Insoluble,19,,,Toxic

# Further lines, with some results ahead:
T1/2 [1] [h],T1/2 [2] [h],solubility [4],Activity [7] [mmHg],SMILES,"hemolysis at 1 h, 1000 µM [3] [%]","hemolysis at 1 h, 1000 µM [5] [%]",Activity [6]
1,1.18,Insoluble,,Cc1cc(C)cc(C(=O)N[C@H](Cc2ccc(-c3ccco3)cc2)C(=O)N[C@@H](Cc2c[nH]c3ccccc23)C(=O)O)c1,,1 to 2,
1.15,1.23,Soluble,,Cc1cc(C)cc(C(=O)N[C@H](Cc2ccc(-c3cnn(C)c3)cc2)C(=O)N[C@@H](Cc2c[nH]c3ccccc23)C(=O)O)c1,< 1,,
1.28,1.33,Soluble,,Cc1cc(C)cc(C(=O)N[C@H](Cc2ccc(-c3cncnc3)cc2)C(=O)N[C@@H](Cc2c[nH]c3ccccc23)C(=O)O)c1,< 1,,
